According to ChEMBL document CHEMBL3046508, “Factors affecting the production of Trichoderma harzianum secondary metabolites during the interaction with different plant pathogens” (2009):
Activity calls are given as the source filed them. The calls are words filed in the database; no cut-off is given here.

Tests used:
Plenodomus lingam [1] = assay: Antifungal activity against Leptosphaeria maculans isolate UWA P11 assessed as growth inhibition at 100 ug/plug; assay type: functional, organism-based
Outline: (§1)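 Plugs cut from actively growing colony margins (L. maculans UWA P11 grown on V8 agar; B. cinerea and P. cinnamomi kept on PDA) were placed centrally on one-fifth strength PDA plates. Purified compound dissolved in filter-sterilized EtOAc was applied on top of each plug and the solvent evaporated; a solvent-only control was included. Colony diameter (mm) was measured daily. Three replicates per treatment; experiment run twice.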

Phytophthora cinnamomi [2] = assay: Antifungal activity against Phytophthora cinnamomi assessed as growth inhibition at 100 ug/plug; assay type: functional, organism-based; outline: as §1
Botrytis cinerea [3] = assay: Antifungal activity against Botryotinia fuckeliana assessed as growth inhibition at 0.01 to 200 ug/plug; assay type: functional, organism-based; outline: as §1
Plenodomus lingam [4] = assay: Antifungal activity against Leptosphaeria maculans isolate UWA P11 assessed as growth inhibition at 0.01 to 200 ug/plug; assay type: functional, organism-based; outline: as §1
Phytophthora cinnamomi [5] = assay: Antifungal activity against Phytophthora cinnamomi assessed as growth inhibition at 0.01 to 200 ug/plug; assay type: functional, organism-based; outline: as §1
Phytophthora cinnamomi [6] = assay: Antifungal activity against Phytophthora cinnamomi assessed as growth inhibition at 1 to 100 ug/plug; assay type: functional
Plenodomus lingam [7] = assay: Antifungal activity against Leptosphaeria maculans isolate UWA P11 assessed as growth inhibition at 1 to 100 ug/plug; assay type: functional
Botrytis cinerea [8] = assay: Antifungal activity against Botryotinia fuckeliana assessed as growth inhibition at 200 ug/plug; assay type: functional; outline: as §1
Phytophthora cinnamomi [9] = assay: Antifungal activity against Phytophthora cinnamomi assessed as growth inhibition at 200 ug/plug; assay type: functional; outline: as §1
Plenodomus lingam [10] = assay: Antifungal activity against Leptosphaeria maculans isolate UWA P11 assessed as growth inhibition at 200 ug/plug; assay type: functional; outline: as §1
Botrytis cinerea [11] = assay: Antifungal activity against Botryotinia fuckeliana assessed as growth inhibition at 1 to 10 ug/plug; assay type: functional, organism-based; outline: as §1
Phytophthora cinnamomi [12] = assay: Antifungal activity against Phytophthora cinnamomi assessed as growth inhibition at 1 to 10 ug/plug; assay type: functional, organism-based; outline: as §1

## C/C=C/C=C/CC1=C(CC(C)=O)C(=O)OC1
Plenodomus lingam [1]
  growth inhibition (GI): Active
Phytophthora cinnamomi [2]
  growth inhibition (GI): Active

## Cc1cc(O)c2c(c1)C(=O)c1cccc(O)c1C2=O
Botrytis cinerea [3]
  growth inhibition (GI): inactive
Plenodomus lingam [4]
  growth inhibition (GI): inactive
Phytophthora cinnamomi [5]
  growth inhibition (GI): inactive

## C/C=C/CC(C)C(=O)c1c(O)c(OC)c(OC)[nH]c1=O (stereo not given) [HARZIANOPYRIDONE]
Phytophthora cinnamomi [6]
  growth inhibition (GI): 100%
Plenodomus lingam [7]
  growth inhibition (GI): 100%

## C/C=C/C=C/CC1=C(CC(C)O)C(=O)OC1 (stereo not given) [HARZIANOLIDE]
Botrytis cinerea [8]
  growth inhibition (GI): <25%
Phytophthora cinnamomi [9]
  growth inhibition (GI): <25%
Plenodomus lingam [10]
  growth inhibition (GI): <25%

## C/C=C/C=C/C1=CC2=CC(=O)[C@](C)(OC(=O)[C@H](C)O)C(=O)C2=CO1
Botrytis cinerea [11]
  growth inhibition (GI): Active
Phytophthora cinnamomi [12]
  growth inhibition (GI): Active

## Cc1cc(O)c2c(c1)C(=O)c1ccccc1C2=O
Botrytis cinerea [3]
  growth inhibition (GI): inactive
Plenodomus lingam [4]
  growth inhibition (GI): inactive
Phytophthora cinnamomi [5]
  growth inhibition (GI): inactive
